Experimental data pooled from the literature.
Each line is one published result; the experiments were not run side by side.
Target: Epithelial discoidin domain-containing receptor 1 (DDR1, Homo sapiens, UniProt Q08345)

The remaining binding of COc1ncc2cc3ccccc3nc2c1C#N is reported as 85% (cell-free assay, competition with immobilised ligand; 5 µM).
For CC1CCCN1c1nccc(-c2cnn3ncccc23)n1 (centres unmarked), the remaining binding was 94% (binding; 1 µM).
With O=C(c1ccc(Nc2ncc(Cl)c(-c3ccc(Cl)s3)n2)cc1)N1CCC(N2CCCC2)CC1 the remaining binding was 12% (binding, competition with immobilised ligand; 1 µM).
c1cncc(-c2cccc(Nc3nccc(NC4CCCCC4)n3)c2)c1 gave a remaining binding of 27% (binding, competition with immobilised ligand; 10 µM).
For c1cnn2ncc(-c3ccnc(N4CCC45COC5)n3)c2c1, the remaining binding was 82% (binding; 1 µM).
CCCOc1ccc([C@H]2[C@H](C(=O)O)[C@@H](c3ccc4c(c3)OCO4)CN2CC(=O)Nc2c(CC)cccc2CC)cc1 has a remaining binding of 100% (cell-free assay, competition with immobilised ligand; 1 µM).
The remaining binding of CN(C)c1nccc(-c2cnn3ncccc23)n1 is reported as 100% (binding; 1 µM).
For O=C(NCCCN1CCOCC1)c1ccc(Nc2nccc(-c3cc4ccccc4s3)n2)cc1, the remaining binding was 20% (binding, competition with immobilised ligand; 1 µM).
CS(=O)(=O)c1cc(C2(NC(=O)c3cncc4c3cnn4-c3ccc(F)cc3)CC2)ccn1 has a remaining binding of 100% (cell-free assay, competition with immobilised ligand; 1 µM).
For COc1cnc(Nc2cccc(S(N)(=O)=O)c2)nc1N1CCN(c2ccccc2)CC1, the remaining binding was 93% (binding, competition with immobilised ligand; 1 µM).
CS(=O)(=O)N1CCCC(NC(=O)[C@H](CCC2CCCCC2)NC(=O)c2ccc(CNc3ncnc4c3nnn4-c3ccccc3)cc2)C1 (some centres unmarked) gave a remaining binding of 89% (cell-free assay, competition with immobilised ligand; 0.1 µM).
F[C@@H]1CCN(c2nccc(-c3cnn4ncccc34)n2)C1 gave a remaining binding of 83% (binding; 1 µM).
O=C(O)c1cc(-c2ccc(C3CCNCC3)cc2)c2ccc(-c3ccc(C(F)(F)F)cc3)cc2c1 gave a remaining binding of 100% (cell-free assay, competition with immobilised ligand; 1 µM).
O=C(NCC1CCOCC1)c1n[nH]cc1NC(=O)c1c(F)cccc1F gave a remaining binding of 100% (binding, competition with immobilised ligand; 1 µM).
For O=C(NCCCN1CCOCC1)c1ccc(Nc2ncc(Cl)c(-c3ccc(Cl)s3)n2)cc1, the remaining binding was 84% (binding, competition with immobilised ligand; 1 µM).
The remaining binding of Cc1cc(NC(=O)c2cccc(S(F)(F)(F)(F)F)c2)cc(-n2ccn3nc(-c4cccnc4)cc23)c1 is reported as 0% (cell-free assay, competition with immobilised ligand; 1 µM).
With N[C@@H]1CCN(c2nccc(-c3cnn4ncccc34)n2)C1 the remaining binding was 100% (binding; 1 µM).
With C=CC(=O)N1CCC(C(=O)NCC(=O)N2CCN(c3nc(-c4cnc(N)nc4C(F)F)nc(N4CCOCC4)n3)CC2)CC1 the remaining binding was 100% (binding, competition with immobilised ligand; 1 µM).
CNC(=O)Nc1ccc2c(c1)CC[C@@]21OC(=O)N(CC(=O)N(Cc2ccc(F)cc2)[C@@H](C)C(F)(F)F)C1=O has a remaining binding of 100% (cell-free assay, competition with immobilised ligand; 1 µM).
For Cc1cnn2ncc(-c3ccnc(N(C)C)n3)c2c1, the remaining binding was 100% (binding; 1 µM).
